From PubChem
MDM2 E3 inh: inhibitors of human Mdm2 E3 ubiquitin ligase; Q00987; cell-based MDM2 ubiquitination luciferase reporter, 2 h; 0 = plate control, 100 = twice control, blank-subtracted; signal enhancement, % at 5 µM; 0.11% of 210,000 active;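 active = signal enhancement of 30% or more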;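 also: luminescence tracks abundance of the self-degrading MDM2-luciferase fusion protein; higher signal means inhibition of MDM2 E3 ligase activity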
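Buffer or medium: Cells held in DMEM | Assay system: Stable mammalian line carrying autodegrading MDM2–luciferase fusion reporter | Quantity: 2000 cells/well | Times: 4 h settle plus 2 h compound, 37 °C | Doses: One concentration, 5 µM, with 0.2% DMSO | Technique: Luminescence with SteadyLite reagent, 15 min at room temperature | Benchmarks: Plate controls and plate blanks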
NF-kB neuron act: raises NF-kB expression in human neuronal cells; fold change at 12.5 µM; NF-kB reporter expression; stronger effect = higher value; 1.6% of 190,000 active; AID 1239; in the data active = fold change above about 3.3
STAT1 act: increases IFN-gamma driven STAT1 reporter signal | NIH 3T3 STAT1-luciferase reporter, luminescence; 100% = IFN-gamma alone, no compound | activation (% of control), % at 5.5 µM | 2.6% of 200,000 active | AID 932;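 active = activation above the screen-wide mean activation plus 3 SD, cut at about 130% in these data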;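 also: raw ratio to IFN-gamma control signal so 100% means no change and 0% no light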
AHR act: activators of human aryl hydrocarbon receptor. P35869. AHR-responsive luciferase reporter cells, luminescence. activation, % at 5 µM. 2.5% of 320,000 active; in the data active = activation above about 47%;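 also: 0% = vehicle wells and 100% = reference agonist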
PERK inhibitor: human PERK inhibition, primary cell-based screen | CHO PERK-DD fusion, SEAP luminescence translation reporter | 0.17% of 220,000 active | AID 1416 | inhibition, % at 5.6 µM | Q9NZJ5;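 active = inhibition above the mean inhibition of all tested compounds plus 3 SD, set separately per screening campaign, cut at about 2.9% in these data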;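 also: PERK kinase domain activated by AP20187 dimerizer at 100 nM; 0% = DMSO with dimerizer and 100% = rapamycin at 8.4 µM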
Target sequence (Q9NZJ5 whole entry, looked up, the tested form may be a part): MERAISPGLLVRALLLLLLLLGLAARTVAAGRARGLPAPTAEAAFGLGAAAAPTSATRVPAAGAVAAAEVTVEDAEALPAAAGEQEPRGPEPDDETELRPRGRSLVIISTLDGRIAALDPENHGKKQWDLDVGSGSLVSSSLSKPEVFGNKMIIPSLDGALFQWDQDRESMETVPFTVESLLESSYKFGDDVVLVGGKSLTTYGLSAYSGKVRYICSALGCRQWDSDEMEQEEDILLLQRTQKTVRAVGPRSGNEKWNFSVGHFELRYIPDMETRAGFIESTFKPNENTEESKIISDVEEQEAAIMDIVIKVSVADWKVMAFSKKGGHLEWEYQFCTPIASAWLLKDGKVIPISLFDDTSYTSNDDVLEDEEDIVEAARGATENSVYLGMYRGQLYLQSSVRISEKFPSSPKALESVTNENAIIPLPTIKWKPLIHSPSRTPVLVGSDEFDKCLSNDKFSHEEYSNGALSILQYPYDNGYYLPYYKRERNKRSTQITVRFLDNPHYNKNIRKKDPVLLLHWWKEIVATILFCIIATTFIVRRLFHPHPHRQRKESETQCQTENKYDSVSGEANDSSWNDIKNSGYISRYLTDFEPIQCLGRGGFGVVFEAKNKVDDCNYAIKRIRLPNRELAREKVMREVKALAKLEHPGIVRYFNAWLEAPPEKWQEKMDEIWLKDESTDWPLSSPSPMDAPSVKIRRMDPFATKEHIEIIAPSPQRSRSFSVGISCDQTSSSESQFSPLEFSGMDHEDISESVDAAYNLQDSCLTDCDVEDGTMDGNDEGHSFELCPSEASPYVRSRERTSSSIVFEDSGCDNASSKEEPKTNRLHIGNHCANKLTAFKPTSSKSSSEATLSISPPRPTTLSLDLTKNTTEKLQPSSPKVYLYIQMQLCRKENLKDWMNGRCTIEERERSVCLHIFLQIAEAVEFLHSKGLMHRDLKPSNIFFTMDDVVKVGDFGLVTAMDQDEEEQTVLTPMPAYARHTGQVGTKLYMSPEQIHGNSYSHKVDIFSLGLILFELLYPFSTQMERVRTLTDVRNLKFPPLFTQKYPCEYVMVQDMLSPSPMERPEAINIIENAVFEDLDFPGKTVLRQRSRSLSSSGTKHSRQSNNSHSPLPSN
APP 5'UTR act: activates APP 5'UTR luciferase reporter; AID 1276; activation, % at 2 µM; 1% of 190,000 active; SH-SY5Y APP 5'UTR luciferase reporter, luminescence; zero percent = DMSO vehicle wells;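 active = activation above a set limit, based on mean plus 3 SD of controls, cut at about 140% in these data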
The depositor's hits bear a star; . = not tested or not shown. Hits are enriched below; roughly 4.5% of the tested compounds scored in any of these assays.

SMILES	MDM2 E3 inh	NF-kB neuron act	STAT1 act	AHR act	PERK inhibitor	APP 5'UTR act
Cc1sc(NC(=O)c2ccc(Br)s2)c(C(N)=O)c1C	-19	5.2*	146*	59*	0	108
Cc1cccc(NC(=O)NNC(=O)c2sccc2-n2cccc2)c1	-1	1.2	102	53*	0	83
Cc1sc2ncnc(N3CCN(C(=O)c4ccco4)CC3)c2c1C	-3	0.94	86	55*	-1	3
CCc1ccc2c(CN3CCc4cc(OC)c(OC)cc4C3)cc(=O)oc2c1	-3	1.1	101	74*	0	-7
COc1ccc(-c2cn3cc(Cl)ccc3n2)cc1OC	9	2	127	56*	0	65
COc1ccc2c(c1OC)C(=O)N(c1ccc(C)cc1)C2=O	13	1.4	129*	8	2	-8
Cc1cccc(NC(=O)c2cnc3sccn3c2=O)c1	-22	5.5*	124	68*	0	167*
CC1CC(C)CN(C(=S)SCc2nc(N)nc(Nc3ccccc3)n2)C1 (stereo not drawn)	-13	.	.	4	-1	.
O=C(N/C(=C\c1ccccc1)C(=O)N1CCOCC1)c1ccccc1Cl	.	.	.	2	.	.
O=c1n(Cc2ccccc2Cl)nc2n1-c1ccccc1SC2	-13	.	.	2	1	.
Cc1ccc2c(c1)sc1nc(=O)n(-c3cccc(Cl)c3)c(=O)n12	-2	1.3	117	2	0	17
Cc1c(O)ccc2c3c(c(=O)oc12)CCCC3	-6	0.9	99	-3	3.7*	-10
Cc1ccccc1C(=O)Nc1cccc(NC(=O)c2ccccc2[N+](=O)[O-])c1	.	.	.	6	.	.
Cc1ccc[n+](CC(=O)Nc2ccc(N(C)C)cc2)c1	.	.	.	13	.	.
O=C(NCC(=O)N(c1ccccc1F)C(C(=O)NC1CCCC1)c1cccnc1)c1ccco1 (stereo not drawn)	.	.	.	0	.	.
CCOc1ccc(C2=Nn3c(CC)nnc3SC2)cc1	.	.	.	1	.	.
Cc1cc(NC(=O)c2ccccc2[N+](=O)[O-])ccc1Br	-8	2.2	138*	5	1	47
c1ccc2c(c1)ncn2Cc1nnc2sc(-c3ccc4c(c3)OCO4)nn12	-16	0.95	97	50*	-1	-13
COc1ccccc1N1CCN(C2CCCN(C(=O)CCC(C)=O)C2)CC1 (stereo not drawn)	.	.	.	0	.	.
Cc1nc(Cl)sc1C(=O)Nc1ccccc1Cl	.	.	.	-4	.	.
COc1ccc(-c2nc(SCC(=O)NCc3ccco3)c(-c3ccccc3)[nH]2)cc1OC	-1	0.9	100	29	-1	-15
Clc1ccc2nc(-c3ccc(Br)s3)cn2c1	-1	3.5*	96	21	-1	230*
Cc1cccc(NC(=O)Nc2ccc([N+](=O)[O-])cc2)n1	-28	1.1	134*	-4	2	15
CCOC(=O)CSc1nc(-c2ccc3c(c2)OCO3)ccc1C#N	-16	0.74	126	11	-1	202*
Cc1cccc(C=Nc2ccc3c4c(cccc24)CC3)c1O	-6	1.2	86	40	0	3
SMILES	MDM2 E3 inh	NF-kB neuron act	STAT1 act	AHR act	PERK inhibitor	APP 5'UTR act
O=C(c1ccncc1)N1CCN(c2ccc(F)cc2)CC1	-22	1	89	2	0	.
O=C(Cc1ccccc1)Nc1nc(-c2ccc(F)c(F)c2)cs1	.	.	.	-6	.	.
O=C1NC(c2ccccn2)Nc2sc3c(c21)CCC3 (stereo not drawn)	0	5*	117	19	0	37
Cc1cc(=O)[nH]c(N/N=C/c2ccc(C)o2)n1	-8	1.2	99	19	-1	14
O=C(c1ccc(-c2cc(Cl)ccc2Cl)o1)N1CCOCC1	-3	1.4	102	2	1	2
COc1ccc(-c2nnc(SCC#N)o2)cc1	-14	1.5	104	-10	1	-7
CCOC(=O)c1cnn(-c2ccc(C(F)(F)F)cn2)c1N	-29	2.6	145*	-3	0	28
COc1ccc(-c2csc(-c3ccc(O)cc3)n2)cc1	-6	.	.	2	-1	.
COc1ccc(NC(=O)C(=O)NCC(c2ccco2)N2CCc3ccccc3C2)cc1OC (stereo not drawn)	.	.	.	3	.	.
Cc1cccc(N=C2NN=C(c3ccccc3F)CS2)c1C	-11	2.1	119	37	0	40
O=C(Nc1cccc(NC(=O)c2ccccc2)n1)c1ccccc1	.	.	.	5	.	.
CCC/C(=N/NC(=O)c1ccc2c(c1)OCO2)c1cccs1	-4	1.2	109	64*	2	21
O=c1c(Cl)c(Cl)cnn1-c1ccccc1	-13	0.12	101	.	0	-96
Cc1cc(-n2c(SCC(=O)NCCC3=CCCCC3)nc3n[nH]c(C)c3c2=N)ccc1Cl	.	.	.	53*	.	.
CCCn1nc(NC(C)=O)c2cc3cccc(C)c3nc21	.	.	.	48*	.	.
COC(=O)Cc1c(C)c2ccc(OCC(C)=O)c(C)c2oc1=O	4	1.8	130*	25	1	32
O=C(Nc1ccc(F)c(F)c1)c1cnc(-c2ccccc2)nc1-c1ccccc1	-7	1.1	104	65*	1	-8
CC(C)Nc1ncnc2c1cnn2-c1ccccc1	-69	4*	136*	-1	0	119
O=C1C=C(c2ccc(Cl)nc2)C[C@@H](c2ccc3c(c2)OCO3)C1	.	.	.	42	.	.
Cc1cccc(N2NC(=O)/C(=C/c3ccc(-c4ccc(Cl)c(C(=O)O)c4)o3)C2=O)c1	-25	3.9*	90	.	1	9
CCNc1c(NC(=O)COc2ccc(Cl)cc2)c(=O)oc2ccccc12	.	.	.	1	.	.
NS(=O)(=O)c1ccc(NC(=O)c2ccc(F)cc2F)c(NC(=O)c2ccc(F)cc2F)c1	.	.	.	4	.	.
COc1cccc(C2=Nn3c(nnc3-c3ccccc3O)SC2)c1	-7	1.1	91	58*	-1	3
Cc1sc(NC(=S)NC(=O)C2CCCCC2)c(C(N)=O)c1C	-5	0.97	116	56*	0	36
O=[N+]([O-])c1ccc(O)c(/C=N\N=C2c3ccccc3-c3ccccc32)c1	-12	0.43	96	47*	0	2
Cc1ccc(CNC(=O)Cn2cnc3c(OCc4ccccc4)ncnc32)o1	.	.	.	0	.	.
CC(C)c1ccc(NNC(=O)C2CCC2)cc1	-18	.	.	49*	1	.
CC(C)(O)C(O)COc1c2ccoc2cc2oc(=O)ccc12 (stereo not drawn)	-6	1.1	101	3	1	6
Cc1ccc(OCC(=O)N/N=C/c2cccnc2)cc1	.	.	.	9	.	.
O=C(Nc1ccccn1)c1ccc(NC(=O)c2ccco2)cc1	-22	2.7	129*	-4	-1	159*
